# Experimental data: ChEMBL document CHEMBL1142545, “1,3-Dialkyl-8-(hetero)aryl-9-OH-9-deazaxanthines as potent A2B adenosine receptor antagonists: design, synthesis, structure-affinity and structure-selectivity relationships” (Bioorg Med Chem, 2008)
# Experiments:
# [1] = target: T1, Adenosine receptor A2b (Homo sapiens, UniProt P29275); assay: Displacement of [3H]DPCPX from human cloned adenosine A2B receptor expressed in HEK293 cells; assay type: cell-based
# T1 sequence (P29275 whole entry): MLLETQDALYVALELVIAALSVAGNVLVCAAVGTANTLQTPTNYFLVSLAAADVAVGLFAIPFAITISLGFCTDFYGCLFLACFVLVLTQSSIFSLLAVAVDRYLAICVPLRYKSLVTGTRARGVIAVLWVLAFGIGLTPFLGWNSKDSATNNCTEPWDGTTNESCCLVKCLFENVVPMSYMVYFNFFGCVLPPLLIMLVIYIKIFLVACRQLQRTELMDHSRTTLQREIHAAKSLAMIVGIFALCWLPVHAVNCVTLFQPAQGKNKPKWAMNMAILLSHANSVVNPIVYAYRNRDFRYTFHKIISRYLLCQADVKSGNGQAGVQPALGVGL
# [2] = target: T2, Adenosine receptor A2a (Homo sapiens, UniProt P29274); assay: Displacement of [3H]ZM241385 from human cloned adenosine A2A receptor expressed in human HeLa cells; assay type: cell-based
# T2 sequence (P29274 whole entry): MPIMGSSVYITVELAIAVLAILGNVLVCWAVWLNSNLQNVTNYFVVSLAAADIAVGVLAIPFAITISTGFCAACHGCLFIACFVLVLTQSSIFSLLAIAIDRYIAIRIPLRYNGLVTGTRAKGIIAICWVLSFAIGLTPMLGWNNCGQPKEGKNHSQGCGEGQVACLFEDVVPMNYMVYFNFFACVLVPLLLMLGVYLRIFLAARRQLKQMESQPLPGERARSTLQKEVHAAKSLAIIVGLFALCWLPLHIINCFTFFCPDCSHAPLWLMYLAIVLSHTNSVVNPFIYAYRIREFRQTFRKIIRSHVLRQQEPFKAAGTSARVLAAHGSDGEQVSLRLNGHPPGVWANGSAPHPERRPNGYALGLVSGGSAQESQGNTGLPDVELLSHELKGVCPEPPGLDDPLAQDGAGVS
# [3] = tested on: HeLa; assay: Selectivity index, ratio of Ki for human cloned adenosine A2A receptor expressed in human HeLa cells to Ki for human cloned adenosine A2B receptor expressed in HEK293 cells; assay type: cell-based
# Summary of the method: (§1)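 SI is the ratio of Ki values. […] A1 in CHO cells: [3H]DPCPX 2 nM. A2A in HeLa cells: [3H]ZM241385 3 nM. A2B in HEK-293 cells: [3H]DPCPX 25 nM. A3 in HeLa cells: [3H]NECA 30 nM. Filtration and scintillation counting.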
# [4] = Methanol-water partition coefficient, log K by RP-HPLC; assay type: physicochemical
# Summary of the method: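 Reverse-phase HPLC with water–methanol 40/60 (v/v) mobile phase at 1.0 ml/min; dead time from KI in methanol; retention times in minutes; log k from capacity factor taken as lipophilicity index.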
# [5] = Solubility in 50 mM Tris/HCl buffer at pH 7.4 by turbidimetric method; assay type: physicochemical
# Summary of the method: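 DMSO stock added stepwise (about 14 additions) to 50 mM Tris/HCl pH 7.4 at room temperature, final DMSO below 5%; precipitation detected as UV absorbance rise at 600–800 nm; solubility limit from bilinear fit of absorbance versus DMSO.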
# [6] = target: T2, Adenosine receptor A2a; assay: Displacement of [3H]ZM241385 from human cloned adenosine A2A receptor expressed in human HeLa cells at 1 uM; assay type: cell-based
# Summary of the method: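 HeLa membranes (10 µg) in 50 mM Tris–HCl, 1 mM EDTA, 10 mM MgCl2, 2 U/mL adenosine deaminase, pH 7.4; 3 nM [3H]ZM241385, 25 °C; NECA for nonspecific binding; filtration with 4× ice-cold washes, scintillation counting; percent radioligand displacement at 1 µM.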
# [7] = target: T3, Adenosine receptor A1 (Homo sapiens, UniProt P30542); assay: Displacement of [3H]DPCPX from human cloned adenosine A1 receptor expressed in CHO cells; assay type: cell-based
# T3 sequence (P30542 whole entry): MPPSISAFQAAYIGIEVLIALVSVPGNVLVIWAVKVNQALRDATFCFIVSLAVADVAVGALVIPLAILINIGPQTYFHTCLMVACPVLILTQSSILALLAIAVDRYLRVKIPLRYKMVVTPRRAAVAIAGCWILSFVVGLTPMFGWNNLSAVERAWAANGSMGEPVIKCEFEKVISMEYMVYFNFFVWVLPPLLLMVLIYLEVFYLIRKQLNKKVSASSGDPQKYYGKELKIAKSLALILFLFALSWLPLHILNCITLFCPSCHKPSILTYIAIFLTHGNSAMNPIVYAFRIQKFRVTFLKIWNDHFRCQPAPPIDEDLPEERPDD
# [8] = target: T4, Adenosine receptor A3 (Homo sapiens, UniProt P0DMS8); assay: Displacement of [3H]NECA from human cloned adenosine A3 receptor expressed in human HeLa cells; assay type: cell-based
# T4 sequence (P0DMS8 whole entry): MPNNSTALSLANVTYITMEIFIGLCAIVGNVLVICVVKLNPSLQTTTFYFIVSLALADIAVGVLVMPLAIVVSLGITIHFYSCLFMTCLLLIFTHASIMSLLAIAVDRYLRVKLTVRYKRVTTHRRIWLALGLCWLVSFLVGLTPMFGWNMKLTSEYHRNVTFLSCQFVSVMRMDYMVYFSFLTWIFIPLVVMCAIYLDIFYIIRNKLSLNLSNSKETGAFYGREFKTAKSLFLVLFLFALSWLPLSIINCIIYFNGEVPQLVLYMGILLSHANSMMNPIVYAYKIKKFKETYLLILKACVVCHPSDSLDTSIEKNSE
# [9] = target: T4, Adenosine receptor A3; assay: Displacement of [3H]NECA from human cloned adenosine A3 receptor expressed in human HeLa cells at 1 uM; assay type: cell-based
# [10] = target: Adenosine receptor A2a (Rattus norvegicus, UniProt P30543); assay: Antagonist activity at adenosine A2A receptor in Sprague-Dawley rat aorta assessed as inhibition of phenylephrine-induced contraction; assay type: functional, tissue-based; details: read-out: pA2 (converted)
# Adenosine receptor A2a (Rattus norvegicus, UniProt P30543), sequence (P30543 whole entry): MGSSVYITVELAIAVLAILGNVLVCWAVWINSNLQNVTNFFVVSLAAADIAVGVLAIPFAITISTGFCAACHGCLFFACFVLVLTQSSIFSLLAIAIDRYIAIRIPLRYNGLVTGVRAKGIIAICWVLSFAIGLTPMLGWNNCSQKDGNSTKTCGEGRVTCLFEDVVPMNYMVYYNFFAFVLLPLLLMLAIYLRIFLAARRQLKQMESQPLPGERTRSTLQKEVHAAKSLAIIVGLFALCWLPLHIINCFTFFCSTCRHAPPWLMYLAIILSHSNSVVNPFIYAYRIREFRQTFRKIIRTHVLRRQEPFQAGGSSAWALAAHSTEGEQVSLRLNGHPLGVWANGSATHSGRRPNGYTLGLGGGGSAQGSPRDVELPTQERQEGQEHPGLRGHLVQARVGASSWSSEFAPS
# Summary of the method: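 Aorta from male Sprague-Dawley rats (200–250 g), cut into 4 mm rings in Krebs solution at 37 °C with carbogen, 2 g basal tension, stabilised 60 min. Rings were contracted with phenylephrine, then antagonist was incubated for 30 min before cumulative NECA relaxation curves. pA2 = log((EC50'/EC50) − 1) − log C, from NECA EC50 with and without antagonist.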
# [11] = tested on: HEK293; assay: Selectivity index, ratio of Ki for human cloned adenosine A1 receptor expressed in CHO cells to Ki for human cloned adenosine A2B receptor expressed in HEK293 cells; assay type: cell-based; summary of the method: as §1
# [12] = tested on: HeLa; assay: Selectivity index, ratio of Ki for human cloned adenosine A3 receptor expressed in human HeLa cells to Ki for human cloned adenosine A2B receptor expressed in HEK293 cells; assay type: cell-based; summary of the method: as §1
# [13] = target: T5, Adenosine receptor A2b (Rattus norvegicus, UniProt P29276); assay: Antagonist activity at adenosine A2B receptor in Wistar-Kyoto rat distal colon; details: read-out: pA2 (converted)
# T5 sequence (P29276 whole entry): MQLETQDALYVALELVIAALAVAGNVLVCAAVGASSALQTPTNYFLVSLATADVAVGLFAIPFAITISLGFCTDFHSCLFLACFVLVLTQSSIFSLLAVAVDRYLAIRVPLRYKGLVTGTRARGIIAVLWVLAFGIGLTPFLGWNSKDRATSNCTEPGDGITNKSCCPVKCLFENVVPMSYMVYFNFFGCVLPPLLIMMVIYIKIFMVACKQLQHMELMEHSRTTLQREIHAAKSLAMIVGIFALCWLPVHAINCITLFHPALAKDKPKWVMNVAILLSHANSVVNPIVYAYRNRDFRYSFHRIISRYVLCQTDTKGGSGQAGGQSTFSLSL
Structure (SMILES),Ki [1] [nM],Ki [2] [nM],Ratio Ki [3],other results
Cc1ccc(-c2[nH]c3c(=O)n(C)c(=O)n(C)c3c2O)cc1,513,2450,4.8,–
CCCn1c(=O)c2[nH]c(-c3ccc([N+](=O)[O-])cc3)c(O)c2n(CCC)c1=O,50,145,2.9,–
Cc1ccc(-c2cc3c(c(=O)n(C)c(=O)n3C)n2O)cc1,2240,–,–,inhibition [6]: 8%
Cn1c(=O)c2c(cc(-c3ccccc3)n2O)n(C)c1=O,1660,–,–,inhibition [6]: 12%
CCCn1c(=O)c2[nH]c(-c3ccc(S(C)(=O)=O)cc3)c(O)c2n(CCC)c1=O,6.5,28,4.3,Ki [7]: 63 nM; Ki [8]: 295 nM
Cn1c(=O)c2[nH]c(-c3ccccc3)c(O)c2n(C)c1=O,288,1470,5.1,–
CCCn1c(=O)c2[nH]c(-c3ccc(C(=O)O)cc3)c(O)c2n(CCC)c1=O,338,933,2.8,–
Cn1c(=O)c2[nH]c(-c3ccc(S(C)(=O)=O)cc3)c(O)c2n(C)c1=O,68,692,10.2,–
CCCn1c(=O)c2[nH]c(-c3ccc(OC)cc3)c(O)c2n(CCC)c1=O,24,148,6.2,log K [4]: 0.51; solubility kinetic [5]: 120 µg/mL
CCCn1c(=O)c2[nH]c(-c3ccc(OCC(=O)N4CCN(Cc5ccccc5)CC4)cc3)cc2n(CCC)c1=O,–,–,42,Ki [7]: 43 nM; inhibition [9]: 5%; log K [4]: 0.93; solubility kinetic [5]: 2 µg/mL
CCCn1c(=O)c2[nH]c(-c3ccc(S(C)(=O)=O)cc3)c(O)c2n(C)c1=O,64,468,7.3,Ki [7]: 240 nM; inhibition [9]: 7%
CCCn1c(=O)c2[nH]c(-c3ccco3)c(OS(=O)(=O)O)c2n(CCC)c1=O,35,408,11.7,–
CCCn1c(=O)c2[nH]c(-c3ccc(OCC(=O)Nc4ccc(Br)cc4)cc3)c(O)c2n(CCC)c1=O,1,100,100,Kb [10]: 224 nM; Ki [7]: 79 nM; Ki [8]: 1290 nM; Ratio Ki [11]: 79; Ratio Ki [12]: 1290; Kb [13]: 0.468 nM
Cc1ccc(-c2cc3c([nH]2)c(=O)n(C)c(=O)n3C)cc1,457,126,0.28,–
CCCn1c(=O)c2[nH]c(-c3ccc(OCC(=O)Nc4ccc(Br)cc4)cc3)cc2n(CCC)c1=O,–,–,14,Ki [7]: 21 nM; Ki [8]: 199 nM
CCCn1c(=O)c2[nH]c(-c3ccc(C(C)=O)cc3)c(O)c2n(CCC)c1=O,71,324,4.6,–
CCCn1c(=O)c2c(cc(-c3ccc(OC)cc3)n2O)n(CCC)c1=O,479,631,1.3,–

# Second part, led by results:
Ki [1] [nM],Ki [2] [nM],Structure (SMILES),Ratio Ki [3],other results
19,166,CCCn1c(=O)c2[nH]c(-c3ccc(N)cc3)c(O)c2n(CCC)c1=O,8.7,log K [4]: 0.96; solubility kinetic [5]: 30 µg/mL
199,631,CCCn1c(=O)c2[nH]c(-c3ccc(C)cc3)cc2n(CCC)c1=O,3.2,log K [4]: 0.97; solubility kinetic [5]: 6 µg/mL
23,104,CCCn1c(=O)c2[nH]c(-c3ccco3)c(O)c2n(CCC)c1=O,4.5,–
54,50,CCCn1c(=O)c2[nH]c(-c3ccccc3)c(O)c2n(CCC)c1=O,0.93,Ki [7]: 83 nM; Ki [8]: 182 nM
115,102,CCCn1c(=O)c2c(cc(-c3ccc(O)cc3)n2O)n(CCC)c1=O,0.89,–
229,646,CCCn1c(=O)c2[nH]c(-c3ccccc3)cc2n(CCC)c1=O,2.8,Ki [7]: 34 nM; Ki [8]: 96 nM
44,48,CCCn1c(=O)c2[nH]c(-c3ccc(O)cc3)cc2n(CCC)c1=O,1.1,–
11,118,CCCn1c(=O)c2[nH]c(-c3ccc(O)cc3)c(O)c2n(CCC)c1=O,10.7,–
8.9,162,CCCn1c(=O)c2[nH]c(-c3ccc(N)cc3)cc2n(CCC)c1=O,18.2,log K [4]: 1.21; solubility kinetic [5]: 6 µg/mL
676,–,CCCn1c(=O)c2c(cc(-c3ccccc3)n2O)n(CCC)c1=O,–,inhibition [6]: 32%; Ki [7]: 25 nM; inhibition [9]: 30%
155,240,CCCn1c(=O)c2c(cc(-c3ccc(N)cc3)n2O)n(CCC)c1=O,1.5,–
89,89,CCCn1c(=O)c2[nH]c(-c3ccc(C)cc3)c(O)c2n(CCC)c1=O,1,log K [4]: 0.83; solubility kinetic [5]: 30 µg/mL
490,199,CCCn1c(=O)c2[nH]c(-c3ccc(OC)cc3)cc2n(CCC)c1=O,0.41,log K [4]: 0.71; solubility kinetic [5]: 28 µg/mL
589,398,CCCn1c(=O)c2c(cc(-c3ccc(C)cc3)n2O)n(CCC)c1=O,0.66,–
182,479,Cn1c(=O)c2[nH]c(-c3ccccc3)cc2n(C)c1=O,2.6,–
